{"source": "ChEMBL document CHEMBL2021883", "about": "“Amino acid, dipeptide and pseudodipeptide conjugates of ring-substituted 8-aminoquinolines: synthesis and evaluation of anti-infective, β-haematin inhibition and cytotoxic activities” (Eur J Med Chem, 2012)", "key": {"Escherichia coli": {"test_system": "Escherichia coli", "assay": "Antimicrobial activity against Escherichia coli ATCC 35218 by CLSI method", "format": "functional, organism-based"}, "[1]": {"assay": "Selectivity index, ratio of IC50 for african green monkey Vero cells to IC50 for chloroquine-resistant Plasmodium falciparum W2", "format": "toxicity, cell-based", "settings": "Vero cells versus Plasmodium falciparum W2, read-out: Ratio IC50"}, "[2]": {"assay": "Inhibition of beta-hematin formation", "format": "functional"}, "Plasmodium berghei [3]": {"test_system": "Plasmodium berghei", "assay": "Antimalarial activity against Plasmodium berghei blood-schizont in mouse malaria model assessed as elimination of parasitemia at 50 mg/kg, po for 4 days for 4 days measured after 7 days", "format": "functional, organism-based", "parameters": "dose 50 mg/kg", "in_short": "(§1)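 P. berghei-infected mice, 6 per group, received compound orally once daily for 4 days at 10, 25, 50 or 100 mg/kg/day. \"Active\" meant all treated animals were parasitaemia-negative up to D+7. \"Curative\" meant complete parasite elimination with survival to D+60. Outcomes were recorded as cured/total.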"}, "[4]": {"assay": "Ratio of chloroquine IC50 to compound IC50 for inhibition of beta-hematin formation"}, "Staphylococcus aureus [5]": {"test_system": "Staphylococcus aureus", "assay": "Antimicrobial activity against Staphylococcus aureus ATCC 29213 by CLSI method", "format": "functional, organism-based"}, "[6]": {"assay": "Selectivity index, ratio of IC50 for african green monkey Vero cells to IC50 for chloroquine-sensitive Plasmodium falciparum D6", "format": "toxicity, cell-based", "settings": "Vero cells versus Plasmodium falciparum D6, read-out: Ratio IC50"}, "Vero": {"test_system": "Vero", "assay": "Cytotoxicity against african green monkey Vero cells upto 23.8 […] by neutral dye assay", "format": "cell-based, Chlorocebus sabaeus", "in_short": "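Vero monkey kidney cells were exposed to compound up to a highest concentration of 23.8, with viability read by neutral red uptake.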"}, "Plasmodium berghei [7]": {"test_system": "Plasmodium berghei", "assay": "Antimalarial activity against Plasmodium berghei blood-schizont in mouse malaria model assessed as elimination of parasitemia at 10 mg/kg, po for 4 days for 4 days measured after 7 days", "format": "functional, organism-based", "parameters": "dose 10 mg/kg", "in_short": "as §1"}, "Plasmodium berghei [8]": {"test_system": "Plasmodium berghei", "assay": "Antimalarial activity against Plasmodium berghei blood-schizont in mouse malaria model assessed as disease curative activity at 100 mg/kg, po after 60 days", "format": "functional", "in_short": "as §1"}, "[9]": {"test_system": "Mycobacterium intracellulare", "assay": "Antimicrobial activity against Mycobacterium intracellulare ATCC 23068 by Franzblau method", "format": "functional, organism-based"}, "Leishmania donovani": {"test_system": "Leishmania donovani", "assay": "Antileishmanial activity against Leishmania donovani promastigote by Alamar Blue assay", "format": "functional, organism-based"}, "Plasmodium berghei [10]": {"test_system": "Plasmodium berghei", "assay": "Antimalarial activity against Plasmodium berghei blood-schizont in mouse malaria model assessed as elimination of parasitemia at 25 mg/kg, po for 4 days for 4 days measured after 7 days", "format": "functional, organism-based", "parameters": "dose 25 mg/kg", "in_short": "as §1"}, "Plasmodium falciparum [11]": {"test_system": "Plasmodium falciparum", "assay": "Antimalarial activity against chloroquine-sensitive Plasmodium falciparum D6 assessed as plasmodial LDH activity", "format": "functional, organism-based"}, "Staphylococcus aureus [12]": {"test_system": "Staphylococcus aureus", "assay": "Antimicrobial activity against methicillin-resistant Staphylococcus aureus ATCC 43300 by CLSI method", "format": "functional, organism-based"}, "Plasmodium falciparum [13]": {"test_system": "Plasmodium falciparum", "assay": "Antimalarial activity against chloroquine-resistant Plasmodium falciparum W2 assessed as plasmodial LDH activity", "format": "functional, organism-based"}, "Pseudomonas aeruginosa": {"test_system": "Pseudomonas aeruginosa", "assay": "Antimicrobial activity against Pseudomonas aeruginosa ATCC 27853 by CLSI method", "format": "functional, organism-based", "in_short": "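Antibacterial testing used CLSI/NCCLS broth dilution for aerobically growing bacteria, with 20 as the highest test concentration.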"}, "Candida albicans [14]": {"test_system": "Candida albicans", "assay": "Antifungal activity against Candida albicans at 20 ug/ml", "format": "functional, organism-based", "in_short": "(§2)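 Broth dilution antifungal testing followed the NCCLS reference method for yeasts, with 20 as the highest test concentration. MIC was the lowest concentration with no detectable growth. MFC was the lowest concentration killing the organism.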"}, "Nakaseomyces glabratus [15]": {"test_system": "Nakaseomyces glabratus", "assay": "Fungicidal activity against Candida glabrata at 20 ug/ml", "format": "functional, organism-based", "in_short": "as §2"}, "Cryptococcus neoformans [16]": {"test_system": "Cryptococcus neoformans", "assay": "Antifungal activity against Cryptococcus neoformans", "format": "functional, organism-based", "in_short": "(§3)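 Yeasts and A. fumigatus were tested by broth microdilution following the NCCLS antifungal standards. The highest test concentration was 20.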"}, "Nakaseomyces glabratus [17]": {"test_system": "Nakaseomyces glabratus", "assay": "Antifungal activity against Candida glabrata at 20 ug/ml", "format": "functional, organism-based", "in_short": "as §2"}, "Cryptococcus neoformans [18]": {"test_system": "Cryptococcus neoformans", "assay": "Fungicidal activity against Cryptococcus neoformans at 20 ug/ml", "format": "functional, organism-based", "in_short": "as §2"}, "Candida albicans [19]": {"test_system": "Candida albicans", "assay": "Fungicidal activity against Candida albicans at 20 ug/ml", "format": "functional, organism-based", "in_short": "as §2"}, "Pichia kudriavzevii [20]": {"test_system": "Pichia kudriavzevii", "assay": "Antifungal activity against Candida krusei at 20 ug/ml", "format": "functional, organism-based", "in_short": "as §2"}, "Pichia kudriavzevii [21]": {"test_system": "Pichia kudriavzevii", "assay": "Fungicidal activity against Candida krusei at 20 ug/ml", "format": "functional, organism-based", "in_short": "as §2"}, "Aspergillus fumigatus": {"test_system": "Aspergillus fumigatus", "assay": "Antifungal activity against Aspergillus fumigatus", "format": "functional, organism-based", "in_short": "as §3"}}, "note": "Calls of active or inactive are those of the source. Unless noted, the calls are words filed in the database; no cut-off is given here.", "data": [{"compound": "COc1cc(NC(C)CCCNC(=O)C[C@H](NC(=O)[C@@H](N)CCCCN)C(=O)O)c2ncccc2c1", "note": "(some centres undefined)", "values": [{"measurement": "Activity", "setting": "Escherichia coli", "result": "inactive"}, {"measurement": "selectivity ratio", "setting": "[1]", "result": "> 91.5"}, {"measurement": "IC50", "setting": "[2]", "result": 5.8, "unit": "µM"}, {"measurement": "Activity", "setting": "Plasmodium berghei [3]", "result": "Active"}, {"measurement": "Ratio IC50", "setting": "[4]", "result": 16}, {"measurement": "Activity", "setting": "Staphylococcus aureus [5]", "result": "inactive"}, {"measurement": "selectivity ratio", "setting": "[6]", "result": "> 183"}, {"measurement": "IC50", "setting": "Vero", "result": "Non-toxic"}, {"measurement": "Activity", "setting": "Plasmodium berghei [7]", "result": "Active"}, {"measurement": "Activity", "setting": "Plasmodium berghei [8]", "result": 100, "unit": "%"}, {"measurement": "Activity", "setting": "[9]", "result": "inactive"}, {"measurement": "IC50", "setting": "Leishmania donovani", "result": "Not Active"}, {"measurement": "IC90", "setting": "Leishmania donovani", "result": "inactive"}, {"measurement": "Activity", "setting": "Plasmodium berghei [10]", "result": "Active"}, {"measurement": "IC50", "setting": "Plasmodium falciparum [11]; Plasmodium falciparum, D6, read-out: IC50", "result": 0.13, "unit": "µg/mL"}, {"measurement": "Activity", "setting": "Staphylococcus aureus [12]", "result": "inactive"}, {"measurement": "IC50", "setting": "Plasmodium falciparum [13]; Plasmodium falciparum, W2, read-out: IC50", "result": 0.26, "unit": "µg/mL"}, {"measurement": "Activity", "setting": "Pseudomonas aeruginosa", "result": "inactive"}]}, {"compound": "COc1cc(NC(C)CCCNC(=O)CC[C@@H](NC(=O)[C@H](N)CCCCN)C(=O)O)c2nc(C(C)(C)C)ccc2c1", "note": "(some centres undefined)", "values": [{"measurement": "Activity", "setting": "Escherichia coli", "result": "inactive"}, {"measurement": "Activity", "setting": "Candida albicans [14]", "result": "inactive"}, {"measurement": "Activity", "setting": "Nakaseomyces glabratus [15]", "result": "inactive"}, {"measurement": "IC50", "setting": "Cryptococcus neoformans [16]", "result": 15.2, "unit": "µg/mL"}, {"measurement": "MIC", "setting": "Cryptococcus neoformans [16]", "result": 20, "unit": "µg/mL"}, {"measurement": "Activity", "setting": "Nakaseomyces glabratus [17]", "result": "inactive"}, {"measurement": "Activity", "setting": "Cryptococcus neoformans [18]", "result": "inactive"}, {"measurement": "IC50", "setting": "[2]", "result": "> 1000", "unit": "µM"}, {"measurement": "Activity", "setting": "Staphylococcus aureus [5]", "result": "inactive"}, {"measurement": "Activity", "setting": "Candida albicans [19]", "result": "inactive"}, {"measurement": "IC50", "setting": "Vero", "result": "Non-toxic"}, {"measurement": "Activity", "setting": "Pichia kudriavzevii [20]", "result": "inactive"}, {"measurement": "Activity", "setting": "Pichia kudriavzevii [21]", "result": "inactive"}, {"measurement": "Activity", "setting": "[9]", "result": "inactive"}, {"measurement": "IC50", "setting": "Leishmania donovani", "result": "Not Active"}, {"measurement": "IC90", "setting": "Leishmania donovani", "result": "inactive"}, {"measurement": "IC50", "setting": "Plasmodium falciparum [11]", "result": "Not Active"}, {"measurement": "Activity", "setting": "Staphylococcus aureus [12]", "result": "inactive"}, {"measurement": "Activity", "setting": "Aspergillus fumigatus", "result": "inactive"}, {"measurement": "IC50", "setting": "Plasmodium falciparum [13]", "result": "Not Active"}, {"measurement": "Activity", "setting": "Pseudomonas aeruginosa", "result": "inactive"}]}]}
